Measured values reported in ChEMBL document CHEMBL5576140, “Computational Design of Pore-Forming Peptides with Potent Antimicrobial and Anticancer Activities” (J Med Chem, 2024).
The source made the active and inactive calls. No cut-off for these calls is given here.

System: Pseudomonas aeruginosa
Assay: Induction of outer membrane permeabilization in Pseudomonas aeruginosa PAO1 measured for 20 mins by NPN uptake assay
Format: functional, organism-based
In short: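 Outer-membrane permeabilization of Gram-negative bacteria read as rise in fluorescence of the lipophilic dye NPN, which enters only when outer-membrane integrity is compromised. Peptides applied at their MIC against the respective strain; polymyxin B and levofloxacin as reference antibiotics. Triplicates.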

With H-KKKKLKKILKKLFQFINQLDNQLQDIKQNK-NH2 the Activity was “Active”.
